Screening data: PubChem BioAssay, Sanford-Burnham Center for Chemical Genomics
UBC13 polyUb = UBC13 polyubiquitin chain formation inhibitors, primary screen, biochemical, TR-FRET, uHTS; inhibition, % at 20 µM; hit rate 0.47% among 330,000; AID 485273, 2010; in the data active = inhibition above about 45%, passing the limit was not always enough
SENP6 inh = SENP6 protease inhibitors, primary screen, biochemical, luminescence, uHTS | hit rate 1.8% among 330,000 | Sentrin-specific protease 6 (Homo sapiens), Q9GZR1 | AID 2599, 2010 | Recombinant SENP6 catalytic domain, aminoluciferin luminescence | inhibition, % at 10 µM;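 active = inhibition above about 50% at the single tested dose, limit read from the data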;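 note: plate controls were DMSO wells with enzyme for no effect and DMSO wells lacking enzyme for full effect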
Apaf-1 inh = inhibitors of human Apaf-1 apoptosome, primary screen, biochemical, DEVD-Rh110 fluorescence, uHTS; Apoptotic protease-activating factor 1 (Homo sapiens), O14727; reconstituted apoptosome caspase-3 activity; inhibition, % at 20 µM; hit rate 0.71% among 330,000; AID 489030, 2010; active = inhibition of at least 40% at 20 µM;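 note: plate controls were DMSO wells for no effect and DEVD-CHO caspase inhibitor wells for full effect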
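Material: reconstituted apoptosome with Apaf-1, cytochrome c, caspase-9, procaspase-3, dATP / Buffer or medium: pH 7.5 Hepes buffer with CHAPS, BSA, DTT / Also added: cytochrome c with DEVD-Rh110 / Schedule: compound with Apaf-1, dATP, procaspase-3 30 min, then 50 min reaction, room temperature / Technique: rhodamine 110 fluorescence at Ex 480/Em 540 nm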
SENP8 block-1 = SENP8 protease inhibitors, primary screen, biochemical, luminescence | Sentrin-specific protease 8 (Homo sapiens), Q96LD8 | purified SENP8, Z-RLRGG-aminoluciferin cleavage | inhibition, % at 10 µM | hit rate 1.2% among 330,000; in the data active = inhibition above about 50%
Target sequence (Q96LD8 whole entry, looked up): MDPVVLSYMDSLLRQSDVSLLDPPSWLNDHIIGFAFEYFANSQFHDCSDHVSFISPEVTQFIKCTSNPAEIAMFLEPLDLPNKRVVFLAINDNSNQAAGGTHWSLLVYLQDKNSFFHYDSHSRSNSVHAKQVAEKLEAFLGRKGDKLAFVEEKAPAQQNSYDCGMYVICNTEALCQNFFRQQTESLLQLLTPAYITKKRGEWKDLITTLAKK
SENP8 block-2 = human SENP8 protease inhibitors, primary screen, biochemical, fluorescence, Nedd8 protein substrate, uHTS; recombinant SENP8; Sentrin-specific protease 8 (Homo sapiens), Q96LD8; inhibition, % at 20 µM; AID 602440, 2012; hit rate 0.64% among 360,000; in the data active = inhibition mostly above about 40%, no sharp cut-off; inactive = mostly below about 27%
SENP7 inh = SENP7 protease inhibitors, primary screen, biochemical, luminescence, uHTS | recombinant SENP7, Z-RLRGG-aminoluciferin luminescence, 40 min | hit rate 1.5% among 330,000 | inhibition, % at 5 µM;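 active = inhibition above about 50% at the single test dose, limit read from the data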;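 note: plate controls were DMSO with enzyme for no effect and no enzyme buffer wells for full effect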
Target sequence (Q9BQF6 706-1050 limits assumed): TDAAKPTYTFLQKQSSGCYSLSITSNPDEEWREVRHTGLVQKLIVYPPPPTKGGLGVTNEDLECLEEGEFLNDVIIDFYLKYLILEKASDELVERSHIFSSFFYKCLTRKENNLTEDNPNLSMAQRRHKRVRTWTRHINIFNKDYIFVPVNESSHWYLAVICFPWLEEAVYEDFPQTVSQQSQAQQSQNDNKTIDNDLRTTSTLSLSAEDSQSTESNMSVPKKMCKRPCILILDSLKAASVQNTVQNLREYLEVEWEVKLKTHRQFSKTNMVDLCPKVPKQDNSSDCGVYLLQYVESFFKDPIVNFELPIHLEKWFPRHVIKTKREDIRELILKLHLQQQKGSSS
SENP8 confirm = SENP8 protease inhibitors, retest, confirmation, biochemical, luminescence, single concentration | shares compounds with SENP7 inh | Recombinant SENP8, Z-RLRGG-aminoluciferin luminescence, 60 min | inhibition, % at 12.5 µM | hit rate 40% among 6,200;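 active = mean inhibition across replicates above about 50%, limit read from the data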
SENP6 conf = SENP6 protease inhibitors, confirmation, biochemical, luminescence, single concentration; hit rate 58% among 6,200; recombinant SENP6, Z-RLRGG-aminoluciferin luminescence; shares compounds with SENP7 inh; inhibition, % at 12.5 µM
SENP7 confirm = SENP7 protease inhibitors, retest, confirmation, biochemical, luminescence, single concentration; AID 488917, 2010; inhibition, % at 12.5 µM; hit rate 69% among 6,200; recombinant SENP7, Z-RLRGG-aminoluciferin luminescence, 40 min; shares compounds with SENP7 inh
Casp3 SENP sel = caspase-3 protease inhibitors, confirmation, selectivity assay for SENP inhibitor project, biochemical, single concentration; shares compounds with SENP7 inh; purified caspase-3, Z-DEVD-aminoluciferin luminescence, 60 min; inhibition, % at 12.5 µM; hit rate 60% among 6,200; AID 488918, 2010;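 active = mean inhibition above about 50%, limit read from the data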;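 note: plate controls were enzyme with DMSO for no effect and wells without caspase-3 for full effect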
SENP luc ctr = counter-screen for SENP inhibitors: luminescence interference; shares compounds with SENP7 inh; Pre-incubated SENP8/Z-RLRGG-aminoluciferin, luciferase luminescence interference; inhibition, % at 12.5 µM; hit rate 39% among 6,200;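 active = mean inhibition above about 50% when retested at one dose, limit read from the data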;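 note: plate controls were DMSO wells with completed reaction for no effect and substrate without enzyme for full effect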
* marks the source's active call; other numbers are inactive results; i = inactive; · = no result given. Most compounds without a hit are left out; they make up all but 3.1% or so of the library.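 Rule for the calls, unless noted: active = mean inhibition above about 50% in the one-dose retest (limit read from the data); inactive = the rest.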

SMILES	UBC13 polyUb	SENP6 inh	Apaf-1 inh	SENP8 block-1	SENP8 block-2	SENP7 inh	SENP8 confirm	SENP6 conf	SENP7 confirm	Casp3 SENP sel	SENP luc ctr
COc1c(C)cc(C(O)c2ncc(-c3ccc(Cl)cc3)[nH]2)cc1C (stereo not drawn)	·	·	·	·	7	·	·	·	·	·	·
Cc1ccc2nc(-c3ccc4c(c3)OCCO4)cn2c1	6	89*	-11	87*	-426	94*	93*	93*	101*	94*	93*
Cc1ccc(O)c(Cc2cc(C)cc(Cc3cc(C)ccc3O)c2O)c1	·	·	·	·	16	·	·	·	·	·	·
O=C(NCCOc1ccccc1)C1C(=O)Nc2ccccc2C(=O)N1C1CCCCC1 (stereo not drawn)	·	·	·	·	-1	·	·	·	·	·	·
Cc1ccccc1-c1nc(-c2cccnc2)no1	-12	60*	7	36	7	53*	25	60*	84*	67*	31
Cc1ccc(/C=C(\C#N)c2nc3ccccc3[nH]2)s1	-21	23	-1	13	-22	84*	40	31	93*	74*	61*
Cc1ncoc1C(=O)Nc1ccc(Oc2ccccc2)cc1	6	62*	-12	32	12	56*	51*	46	78*	44	62*
Cc1c(Cl)c([N+](=O)[O-])nn1CCCC(=O)N1CCN(c2ccccc2)CC1	-1	-8	2	-8	20	-4	·	·	·	·	·
CN=c1scc(-c2cccs2)n1/N=C/c1ccccc1O	11	96*	16	94*	-40	95*	50	94*	102*	94*	19
CC(=O)c1cccc(NC(=S)Nc2cccc3ccccc23)c1	-31	84*	81*	62*	-396	19	1	7	5	10	13
COc1ccccc1Nc1nnc(SCC2CCCCO2)s1 (stereo not drawn)	2	91*	-4	88*	12	90*	91*	91*	100*	94*	91*
Brc1ccc(-c2nc(-c3ccccn3)no2)o1	1	89*	6	87*	2	89*	93*	94*	101*	96*	92*
CCc1ccc(S(=O)(=O)Nc2ccncc2)cc1	-7	-26	3	-14	8	-11	·	·	·	·	·
COc1ccccc1-c1csc(C(C)(O)c2ccccc2)n1 (stereo not drawn)	·	·	·	·	11	·	·	·	·	·	·
O=C(Cc1ccc2c(c1)OCCO2)N/N=C/c1ccco1	4	-5	-9	-3	22	-3	·	·	·	·	·
CCCNC(=O)Cn1nc(-c2ccccc2OC)ccc1=O	·	·	·	·	4	·	·	·	·	·	·
CC1CCC(C(C)C)C(OC(=O)CSc2n[nH]c(=O)[nH]c2=O)C1 (stereo not drawn)	-8	0	7	51*	5	-4	-3	5	9	3	-9
OC[C@@H](O)C(O)[C@@H](O)CO (stereo partly drawn)	·	·	·	·	-4	·	·	·	·	·	·
Cn1c(=O)c2cc(NC(=O)NCc3ccc(F)cc3)ccc2n1C	·	·	·	·	i	·	·	·	·	·	·
CCc1ccc2oc(-c3cc(N)ccc3Cl)nc2c1	9	95*	15	92*	i	95*	95*	97*	101*	82*	78*
CC1(c2ccc([N+](=O)[O-])cc2)NC(=O)N(CC(=O)Nc2ccc(N3CCCCC3)cc2)C1=O (stereo not drawn)	9	-16	33	3	8	0	·	·	·	·	·
O=C(Nc1ccc2[nH]ncc2c1)c1cccc(F)c1	6	0	-3	-14	15	1	·	·	·	·	·
Cn1cccc1C(=O)OCc1cc(Cl)cc2c1OCOC2	8	75*	13	45	10	51*	70*	72*	90*	47	65*
CC(C)N(C)c1ncnc2c1ncn2[C@H]1CN(CCN2CCOCC2)C[C@@H](CO)O1	·	·	·	·	15	·	·	·	·	·	·
CCN1C(=O)c2cccc3c(NC(=O)C4CCCCC4)ccc1c23	13	-6	-18	0	11	72*	-8	-2	-5	-5	-6
SMILES	UBC13 polyUb	SENP6 inh	Apaf-1 inh	SENP8 block-1	SENP8 block-2	SENP7 inh	SENP8 confirm	SENP6 conf	SENP7 confirm	Casp3 SENP sel	SENP luc ctr
COC(=O)c1ccc(COC(=O)c2ccccn2)cc1	4	75*	-5	50	13	82*	76*	74*	91*	92*	76*
Cc1ccc(C)c(Nc2nc(N)c3ccccc3n2)c1	9	58*	-9	46	-119	49	27	30	75*	65*	44
C/C(=N\OC(=O)c1ccc(Br)cc1)c1ccccn1	-4	97*	-2	93*	14	97*	43	54*	44	46	12
Cc1cc(C(=O)Nc2ccc(C(=O)O)cc2)c(C)o1	4	80*	-3	68*	7	74*	-6	61*	88*	91*	65*
Cc1[nH]n(C(N)=S)c(=O)c1N=Nc1cccc(C(F)(F)F)c1	-8	79*	-2	81*	25	38	-6	1	8	5	1
CCOC(=O)C1(C)CCCCCN1C(=O)c1ccc(SC(F)(F)F)cc1 (stereo not drawn)	·	·	·	·	13	·	·	·	·	·	·
CSc1ncccc1C(=O)OCc1ccccc1F	15	72*	6	50*	16	43	53*	55*	79*	51*	56*
CCOC(=O)[C@]12CCCC=C1N(Cc1cccc3ccccc13)C(=O)[C@H](CC(=O)N1CCCC1)C2	·	·	·	·	17	·	·	·	·	·	·
Cc1ccc(N=Nc2ccc(O)cc2)c(Br)c1	-17	64*	-1	56*	16	20	74*	73*	86*	23	69*
